Measurements taken from EPA's CvTdb concentration-time database.

Tests used:
Rat [1] = assay: concentration in plasma after dosing; conditions: 3 h; dosed: Primidone; 130 mg/kg; oral; Female; F344
Rat [2] = assay: concentration in plasma after dosing; conditions: 12 h; dosed: Primidone; 30 mg/kg; oral; Female; F344
Rat [3] = assay: concentration in plasma after dosing; conditions: 9 h; dosed: Primidone; 30 mg/kg; oral; Female; F344
Mouse [4] = assay: concentration in plasma after dosing; conditions: 0.25 h; dosed: 2-Hydroxy-4-methoxybenzophenone; 500 mg/kg; oral; Male; B6C3F1
Mouse [5] = assay: concentration in plasma after dosing; conditions: 2 h; dosed: 2-Hydroxy-4-methoxybenzophenone; 250 mg/kg; oral; Male; B6C3F1
Rat [6] = assay: concentration in plasma after dosing; conditions: dosed: 2-Hydroxy-4-methoxybenzophenone, 500 mg/kg, oral, Female, F344
Mouse [7] = assay: concentration in plasma after dosing; conditions: 2 h; dosed: 2-Hydroxy-4-methoxybenzophenone; 250 mg/kg; oral; Female; B6C3F1
Rat [8] = assay: concentration in plasma after dosing; conditions: dosed: 2-Hydroxy-4-methoxybenzophenone, 100 mg/kg, oral, Female, F344
Rat [9] = assay: concentration in plasma after dosing; conditions: dosed: 2-Hydroxy-4-methoxybenzophenone, 250 mg/kg, oral, Male, F344
Rat [10] = assay: concentration in plasma after dosing; conditions: 0.25 h; dosed: 2-Hydroxy-4-methoxybenzophenone; 500 mg/kg; oral; Male; F344
Mouse [11] = assay: concentration in plasma after dosing; conditions: 3 h; dosed: 2-Hydroxy-4-methoxybenzophenone; 250 mg/kg; oral; Male; B6C3F1
Mouse [12] = assay: concentration in plasma after dosing; conditions: 0.25 h; dosed: 2-Hydroxy-4-methoxybenzophenone; 250 mg/kg; oral; Male; B6C3F1
Mouse [13] = assay: concentration in plasma after dosing; conditions: 10 min; dosed: 2-Hydroxy-4-methoxybenzophenone; 50 mg/kg; iv; Female; B6C3F1
Hamster [14] = assay: concentration in plasma after dosing; conditions: dosed: 2,4-Dichlorophenoxyacetic acid, 8.0 mg/kg, iv, Male, Syrian Golden
Summary of the method: (§1)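 Sampling and analytical methods are those of each source and frequently went unreported. The concentration-versus-time and amount-versus-time points were compiled from published in vivo toxicokinetic studies and two structured collections. Most were digitised from plot screenshots with WebPlotDigitizer, with others copied from tables, in the reported units.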

Rat [15] = assay: concentration in plasma after dosing; conditions: dosed: 2,4-Dichlorophenoxyacetic acid, 2.0 mg/kg, iv, Male, Sprague-Dawley
Hamster [16] = assay: concentration in plasma after dosing; conditions: dosed: 2,4-Dichlorophenoxyacetic acid, 8.0 mg/kg, iv, Male, Syrian Golden; remark: listed apart in the source
Summary of the method: as §1

Rat [17] = assay: concentration in brain after dosing; conditions: 5 min; dosed: alpha-Thujone; 50 mg/kg; oral; Female; Harlan Sprague Dawley
Rat [18] = assay: concentration in brain after dosing; conditions: 10 min; dosed: alpha-Thujone; 25 mg/kg; oral; Male; Harlan Sprague Dawley
Rat [19] = assay: concentration in plasma after dosing; conditions: 6 h; dosed: alpha-Thujone; 50 mg/kg; oral; Female; Harlan Sprague Dawley
Rat [20] = assay: concentration in plasma after dosing; conditions: 0.5 h; dosed: alpha-Thujone; 50 mg/kg; oral; Female; Harlan Sprague Dawley
Rat [21] = assay: concentration in plasma after dosing; conditions: 3 h; dosed: alpha-Thujone; 25 mg/kg; oral; Female; Harlan Sprague Dawley
Rat [22] = assay: concentration in plasma after dosing; conditions: 12 h; dosed: alpha-Thujone; 50 mg/kg; oral; Female; Harlan Sprague Dawley
Rat [23] = assay: concentration in plasma after dosing; conditions: 5 min; dosed: alpha-Thujone; 25 mg/kg; oral; Male; Harlan Sprague Dawley
Rat [24] = assay: concentration in brain after dosing; conditions: 3 h; dosed: alpha-Thujone; 25 mg/kg; oral; Male; Harlan Sprague Dawley
Rat [25] = assay: concentration in plasma after dosing; conditions: 12 h; dosed: alpha-Thujone; 50 mg/kg; oral; Female; Harlan Sprague Dawley; remark: listed apart in the source
Rat [26] = assay: concentration in brain after dosing; conditions: 2 h; dosed: 76231-76-0; 3.0 mg/kg; iv; Female; F344
Rat [27] = assay: concentration in brain after dosing; conditions: 6 h; dosed: alpha-Thujone; 50 mg/kg; oral; Female; Harlan Sprague Dawley
Rat [28] = assay: concentration in plasma after dosing; conditions: 0.5 h; dosed: alpha-Thujone; 50 mg/kg; oral; Male; Harlan Sprague Dawley
Rat [29] = assay: concentration in liver after dosing; conditions: 6 h; dosed: Perfluorohexane-1-sulphonic acid – potassium salt; 16 mg/kg; oral; Female; F344
Rat [30] = assay: concentration in liver after dosing; conditions: 192 h; dosed: Perfluorohexane-1-sulphonic acid – potassium salt; 16 mg/kg; oral; Female; F344
Rat [31] = assay: concentration in liver after dosing; conditions: 3 h; dosed: Perfluorohexane-1-sulphonic acid – potassium salt; 16 mg/kg; oral; Female; Harlan Sprague Dawley
Rat [32] = assay: concentration in brain after dosing; conditions: 192 h; dosed: Perfluorohexane-1-sulphonic acid – potassium salt; 16 mg/kg; oral; Female; F344
Rat [33] = assay: concentration in plasma after dosing; conditions: dosed: Pyridine, 25 mg/kg, oral, Female, Harlan Sprague-Dawley
Rat [34] = assay: concentration in plasma after dosing; conditions: 50 min; dosed: Pyridine; 10 mg/kg; iv; Male; F344

CCC1(c2ccccc2)C(=O)NCNC1=O [Primidone]
Conditions	concentration in plasma [ng/mL]
Rat [1]	50400
Rat [2]	5500
Rat [3]	6000

O=C(c1ccccc1)c1ccc(O)cc1O [2,4-Dihydroxybenzophenone]
Conditions	concentration in plasma [ng/mL]
Mouse [4]	2740
Mouse [5]	266
Mouse [7]	190
Mouse [11]	316
Mouse [12]	1130
Mouse [13]	2270
Rat [10]	103

concentration in plasma [ng/mL]
Conditions	0.5 h	5 h	10 h	10 min
Rat [6]	–	–	206	116
Rat [8]	255	46.6	–	–
Rat [9]	256	–	66.8	–

O=C(O)COc1ccc(Cl)cc1Cl [2,4-Dichlorophenoxyacetic acid]
concentration in plasma [ng/mL]
Conditions	0.25 h	0.5 h	0.75 h	1 h	2 h	2.5 h	2.5 min	3 h	10 min	20 min
Hamster [14]	36900	6320	–	939	–	351	113000	–	–	26600
Hamster [16]	–	10700	–	1700	–	–	–	–	30200	–
Rat [15]	15300	6490	6000	–	1910	720	26200	282	–	–

CC(C)[C@]12CC(=O)[C@H](C)[C@H]1C2 [alpha-Thujone]
Conditions	concentration in brain [ng/g]	concentration in plasma [ng/mL]
Rat [17]	996	–
Rat [18]	2000	–
Rat [19]	–	192
Rat [20]	–	5000
Rat [21]	–	180
Rat [22]	–	23.1
Rat [23]	–	104
Rat [24]	130	–
Rat [25]	–	18.3
Rat [26]	19.3	–
Rat [27]	165	–
Rat [28]	–	2180

O=S(=O)([O-])C(F)(F)C(F)(F)C(F)(F)C(F)(F)C(F)(F)C(F)(F)F.[K+] [Perfluorohexane-1-sulphonic acid – potassium salt]
Conditions	concentration in brain [ng/g]	concentration in liver [ng/g]
Rat [29]	–	87400
Rat [30]	–	38200
Rat [31]	–	57400
Rat [32]	929	–

c1ccncc1 [Pyridine]
Rat [33]
Conditions	concentration in plasma [ng/mL]
1 h	21400
8 h	15200

Conditions	concentration in plasma [ng/mL]
Rat [34]	2310
